Bioassay records from PubChem.
Most compounds without a hit are left out; they make up all but 4.4% or so of the library.
NR3A LBD binder = NR3A (human) ligand-binding domain modulation; NR3A LBD differential scanning fluorimetry, Tm shift; 0% = protein alone, 100% = glycine-bound protein; Tm shift relative to glycine control, % at 25 µM; hit rate 2.5% among 340,000; AID 1259313;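 active = melting temperature shift of at least 10% of the positive control shift, at one fixed dose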
MPTP block = blocks calcium-induced mitochondrial swelling. isolated mouse mitochondria, Ca2+ swelling absorbance, 30 min. hit rate 1.4% among 360,000. inhibition, % at 10 µM;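 active = inhibition of 50% or more, scaled per plate between neutral and stimulator controls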;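 also: 0% = DMSO wells given calcium and 100% = 1 mM EGTA wells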
EBI2 antag = EBI2 (human) antagonism. hit rate 0.81% among 360,000. P32249. EBI2 beta-arrestin recruitment, luminescence, 7a,25-OHC stimulated. AID 651636. inhibition, % at 5 µM; in the data active = inhibition above about 38%;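 also: enzyme fragment complementation signal reports receptor beta-arrestin coupling in cells; 0% = agonist plus DMSO wells and 100% = wells without agonist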
Target sequence (P32249 whole entry, looked up, the tested form may be a part): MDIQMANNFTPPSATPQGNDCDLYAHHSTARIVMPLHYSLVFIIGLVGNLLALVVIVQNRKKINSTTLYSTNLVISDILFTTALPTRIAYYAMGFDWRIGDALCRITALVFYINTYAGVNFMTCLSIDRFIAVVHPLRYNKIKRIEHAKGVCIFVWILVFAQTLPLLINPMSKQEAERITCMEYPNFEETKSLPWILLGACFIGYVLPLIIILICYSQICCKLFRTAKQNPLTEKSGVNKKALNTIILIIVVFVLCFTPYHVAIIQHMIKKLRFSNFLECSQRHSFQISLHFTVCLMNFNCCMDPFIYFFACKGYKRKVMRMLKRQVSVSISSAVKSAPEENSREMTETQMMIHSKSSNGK
SENP1 inh = SENP1 (human) catalytic domain inhibition; Q9P0U3; recombinant SENP1 catalytic domain, CyPet-SUMO1-YPet FRET cleavage; inhibition, % at 10 µM; hit rate 0.21% among 360,000;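 active = inhibition at least 30% at 10 µM, raw YFP signal under a set limit, fluorescence ratio 0.5 to 1.5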;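 also: 0% = enzyme with DMSO and 100% = no enzyme wells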
Target sequence (Q9P0U3 419-644 limits assumed): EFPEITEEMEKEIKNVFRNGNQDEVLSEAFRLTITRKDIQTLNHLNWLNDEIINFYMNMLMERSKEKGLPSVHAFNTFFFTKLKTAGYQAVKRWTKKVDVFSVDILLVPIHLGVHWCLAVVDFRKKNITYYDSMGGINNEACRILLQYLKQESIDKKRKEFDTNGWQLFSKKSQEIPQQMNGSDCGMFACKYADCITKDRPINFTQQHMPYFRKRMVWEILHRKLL
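Test system: human SENP1 catalytic domain; medium: Tris pH 8 buffer plus EDTA, NaCl, BME, BSA, NP40, catalase; incubation: 50 min reaction at room temperature; technique: FRET, CFP and YFP emission; controls: no-enzyme low control and enzyme-plus-DMSO high control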
Active calls of the source: *; nt = no result given.

SMILES	NR3A LBD binder	MPTP block	EBI2 antag	SENP1 inh
Cc1ccc(Nc2nc(-c3cccs3)cs2)nc1	24.2*	-1.0	-4.1	-3.6
O=C(N/N=C/c1ccc(-c2cccc([N+](=O)[O-])c2)o1)[C@H]1C[C@@H]1c1ccccc1	14.8*	2.4	2.0	1.0
Cc1ccc(NC(=O)c2ccc(S(=O)(=O)N3CCCC3)cc2)cc1	16.0*	-0.4	28.5	3.1
COc1cccc(/C(O)=C/c2nc3ccc(C(=O)NCCc4ccc(Cl)cc4)cc3[nH]c2=O)c1	11.1*	-2.5	19.8	-25.8
CCCc1nc2ccccc2c(C(=O)OCC(=O)Nc2ccc(S(=O)(=O)N3CCOCC3)cc2)c1CC	17.8*	33.0	21.9	-3.1
Cc1ccc(C(=O)CSc2ccccn2)cc1	11.0*	0.1	3.2	1.1
Nc1c(-c2ccc(Cl)cc2)cnc2c(-c3ccccc3)cnn12	-8.2	5.3	13.4	-0.2
Cc1ccc(NC(=O)COC(=O)Cn2cnc3c2c(=O)n(C)c(=O)n3C)cc1Cl	0.1	-0.5	0.0	0.9
C=CCSC1=N/C(=C\c2ccc3c(c2)OCO3)C(=O)S1	2.2	4.8	-4.6	-64.8
O=C(Nc1ccccc1)c1cccnc1NCCc1ccccc1	-7.0	2.6	-17.8	-2.3
COc1cc(/C=C2/SC(=Nc3ccc(O)cc3)NC2=O)cc(OC)c1O	10.9*	0.0	-4.0	55.6
COc1ccc(CCN2C(=O)c3ccncc3C2=O)cc1OC	1.0	0.8	-3.6	3.6
COc1ccc(CN2CCC(=O)N([C@H](CO)CC(C)C)CC2)cc1	-2.3	-0.6	-5.2	2.3
O=C(/C=C/Nc1ccc(F)cc1)c1ccco1	14.6*	-1.6	5.4	-50.0
Cc1[nH]c2ccccc2c1C1=NNC(=Nc2ccc(F)cc2)SC1	12.0*	0.6	23.4	1.7
Cc1cc(O)c(NC(=S)NC(=O)c2ccc(-c3ccc(Cl)cc3)o2)cc1C	30.1*	3.9	20.8	-1.6
O=C(Nc1ccc(NC(=S)NC(=O)c2ccccc2F)cc1)c1cccs1	19.5*	-2.6	1.9	-0.5
Cc1ccc(CN2CCN(C(=O)CCC(=O)Nc3nnc(C(C)C)s3)CC2)c(C)c1	-3.4	1.4	0.4	1.3
CC1(C)CC(CC(=O)NC(=S)Nc2ccc([N+](=O)[O-])cc2)C(=O)O1 (stereo unspecified)	10.2*	1.9	6.6	1.7
O=C(COc1ccccc1)N1CCN(C(=O)COc2ccccc2)CC1	0.8	-1.9	15.4	3.3
COc1ccc(NC(=O)c2ccccc2F)cc1Cl	30.1*	-0.4	3.6	0.0
O=C(Nc1ccccc1C(=O)N1CCCCCC1)c1ccccc1	-0.2	1.2	-1.7	-0.5
CCN1CCN(c2ccc(S(=O)(=O)N3CCOCC3)cc2NC(=O)C2CCC(C(C)(C)C)CC2)CC1 (stereo unspecified)	18.8*	-0.9	-2.4	-3.3
O=C(NCCCN1CCOCC1)c1cc(-c2ccc(F)cc2)no1	-3.4	-0.6	2.2	1.1
O=C(Nc1ccc2c(c1)CCC2)Nc1ccc(F)cc1F	-25.7	11.9	-1.0	-1.8
SMILES	NR3A LBD binder	MPTP block	EBI2 antag	SENP1 inh
Nc1nonc1-n1nnc(C(=O)N/N=C/c2cccnc2)c1CSc1ccccc1	19.4*	0.9	1.2	3.1
Cc1cccc(-c2nc(Nc3cccc(O)c3)c3ccccc3n2)c1	32.3*	3.7	-29.2	2.4
COc1ccc(Cl)cc1NC(=S)Nc1ccccc1C	-3.4	-0.3	-2.6	-66.8
CC#CCOCC1CN(C)C(=O)O1 (stereo unspecified)	nt	-0.8	-5.3	-3.3
COc1cc(C(=O)Nc2ccc(NC(=O)c3cccc(Cl)c3)nc2)cc(OC)c1OC	27.4*	-0.1	-10.4	-0.2
C=CCn1c(SCc2nc3ccccc3[nH]2)nnc1-c1ccc(OC)cc1	-1.0	0.3	5.6	-3.2
NC(=O)c1ccc(-c2noc(-c3ccccc3F)n2)cc1	-1.9	-1.2	-4.5	2.2
COC(=O)c1ccc2[nH]c3cccc(/C(=C/c4ccccc4)c4ccccc4)c3c2c1	24.0*	2.5	20.5	-1.1
Clc1ccc(-n2ncc3c(NCc4ccc5c(c4)OCO5)ncnc32)cc1	12.4*	1.8	-10.4	-77.4
CCCNC(=O)Nc1ccc(C(F)(F)F)cc1	-2.9	30.0	-7.8	1.4
Cc1[nH]c2ccccc2c1/C=N/NC(=O)c1ccc(N)cc1	11.5*	1.3	7.6	-6.4
CCOC(=O)c1cn(CC)c2cc(Cl)c([N+](=O)[O-])cc2c1=O	11.6*	1.9	-2.6	0.3
N/C(=N\OC(=O)COc1ccc2ccccc2c1)c1ccncc1	-8.9	-1.2	19.5	0.2
CC(=O)OCCCNc1cc(Sc2ccc(Cl)cc2)c2nonc2c1[N+](=O)[O-]	-2.7	9.4	68.0*	-13.7
CCN(C(=O)c1ccc(S(C)(=O)=O)cc1)C12CC3CC(CC(C3)C1)C2	-0.6	1.1	-9.2	2.9
CN1CCC(N(C)C(=S)Nc2ccc(F)cc2)CC1	1.4	-1.8	-1.7	3.0
O=C(c1ccc(NS(=O)(=O)c2cccs2)cc1)N1CCOCC1	11.1*	-0.2	1.5	2.6
COc1ccccc1/C=C/C(=O)Nc1cccc(C(C)=O)c1	21.0*	1.6	12.0	3.6
Cc1ccc(NC(=O)COC(=O)c2ccc(OCc3c(C)noc3C)cc2)cc1S(=O)(=O)N1CCOCC1	-0.4	0.1	3.6	1.5
O=C(NC(Cc1c[nH]c2ccccc12)C(=O)O)c1cccs1 (stereo unspecified)	-5.5	0.1	-4.3	1.5
Fc1ccc(Cn2cnc3ccccc32)cc1	0.8	2.0	3.8	-0.1
COc1ccc(OC)c(NC(=O)c2ccc(OCC(=O)N3CCOCC3)c(OC)c2)c1	22.2*	-1.7	-0.3	-0.2
O=C(NC1CC2CCCC(C1)N2C(=S)NCCc1ccccc1)C1CC1 (stereo unspecified)	-8.8	-2.2	-9.7	0.7
O=C(N/N=C/c1c[nH]c2ccc(Br)cc12)C1CC1	10.4*	4.8	-3.3	2.2
O=C(Nc1ccc(NC(=O)c2cccs2)cc1)c1ccco1	20.2*	-5.0	-2.7	1.2
SMILES	NR3A LBD binder	MPTP block	EBI2 antag	SENP1 inh
COc1cccc(CC2CC(=O)N(c3ccc4c(C)cc(=O)oc4c3)C2=O)c1 (stereo unspecified)	0.2	-4.5	0.2	0.6
O=C(Nc1ccc(/C=C/c2nc3ccccc3o2)cc1)c1c(F)cccc1F	19.6*	2.2	5.5	-74.0
CCCS(=O)(=O)NC(=O)C1(C)CCCN(C(=O)c2cc(F)cc(F)c2)C1 (stereo unspecified)	nt	-0.7	-13.3	3.6
COC(=O)c1sccc1NC(=O)Nc1cccc([N+](=O)[O-])c1	0.2	24.2	7.8	-1.3
O=C(NCCc1ccccc1Cl)c1cc(COc2ccc(F)cc2F)on1	-9.3	-0.2	57.2*	-0.5
CC(C)(C)OC(=O)n1cc(CCO)c2ccccc21	-0.5	-0.2	-6.4	4.5
